In all, about 24,000 compounds went through this assay and fewer than 10 were called active. Cut-off read from the data, not from the text of the source: active = caspase activation above about 5.9%; inconclusive = no clear call, values can overlap the other calls; inactive = below about 2.2%. Only a sample is shown.
Experiment: A1 inhibitors via caspase activation, primary screen, cell-based, luminescence, HTS, two replicates (AID 2465)
Conditions: MEF A1-2A-BIM cells, caspase-Glo luminescence, 3 h; hits give high values; percent of clofoctol response, DMSO zero; concentration not given here
Outline: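 Evaluation: Caspase-3/7 activity from luminescence increase | Assay system: A1-2A-BIM mouse embryonic fibroblasts | Quantity: 2500 MEF cells/well | Medium: RPMI-1640 plus 10% FBS | Detection: Caspase-Glo 3/7 luminescence, 1 h at room temperature | Dosing: 50 nL compound per well, pinned | Timing: Cells settled overnight, compound exposure 3 h at 37 °C, 5% CO2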

Caspase activation, inactive:
C[C@@H]1CN([C@@H](C)CO)C(=O)c2cc(NC(=O)CCCCCC(=O)Nc3ccccc3N)ccc2O[C@@H](C)CCCCO[C@@H]1CN(C)CC1CCCCC1 0.522%, C[C@@H]1CCCCO[C@@H](CN(C)C(=O)C2CCCCC2)[C@H](C)CN([C@H](C)CO)C(=O)c2cc(NC(=O)Cc3ccccc3)ccc2O1 3.18%, C[C@@H]1CCCCO[C@@H](CN(C)S(=O)(=O)c2cccs2)[C@H](C)CN([C@H](C)CO)C(=O)c2cc(NC(=O)CCCN(C)C)ccc2O1 0.621%, Cc1ccc(S(=O)(=O)N(C)C[C@@H]2Oc3ccc(NC(=O)NC4CCCCC4)cc3C(=O)N([C@@H](C)CO)C[C@H]2C)cc1 -0.781%, C[C@H](CO)N1C[C@H](C)[C@H](CN(C)C(=O)Nc2ccccc2)Oc2c(NC(=O)Nc3ccc(C(F)(F)F)cc3)cccc2C1=O -0.159%, C[C@@H]1CCCCO[C@@H](CN(C)Cc2ccc(Cl)c(Cl)c2)[C@H](C)CN([C@@H](C)CO)C(=O)c2cc(NS(C)(=O)=O)ccc2O1 -0.491%, Cc1ccc(S(=O)(=O)Nc2ccc3c(c2)C(=O)N([C@@H](C)CO)C[C@@H](C)[C@H](CN(C)Cc2ccc4c(c2)OCO4)OCCCC[C@@H](C)O3)cc1 0.694%, C[C@H](CO)N1C[C@H](C)[C@@H](CN(C)C(=O)Nc2ccc(F)cc2)OCCCC[C@H](C)Oc2ccc(NC(=O)c3ccncc3)cc2C1=O 0.454%, CC(C)NC(=O)Nc1ccc2c(c1)C(=O)N([C@H](C)CO)C[C@@H](C)[C@@H](CN(C)Cc1ccncc1)O2 1.1%, C[C@@H]1CN([C@@H](C)CO)C(=O)c2cccc(NS(=O)(=O)c3ccccc3)c2O[C@@H]1CN(C)S(=O)(=O)c1ccc(F)cc1 0.0248%, COc1ccc(S(=O)(=O)Nc2ccc3c(c2)C(=O)N([C@@H](C)CO)C[C@@H](C)[C@H](CN(C)Cc2ccc(C(F)(F)F)cc2)OCCCC[C@@H](C)O3)cc1 -1.2%, C[C@H]1CN([C@@H](C)CO)C(=O)Cc2cc(NS(=O)(=O)c3ccccc3)ccc2O[C@@H]1CN(C)Cc1ccc(C(=O)Nc2ccccc2N)cc1 1.17%, Cc1noc(C)c1NC(=O)N(C)C[C@@H]1OCCCC[C@@H](C)Oc2ccc(NC(=O)C3CCCCC3)cc2C(=O)N([C@@H](C)CO)C[C@H]1C -0.914%, C[C@H]1CN([C@@H](C)CO)C(=O)Cc2cc(NC(=O)C3CCCCC3)ccc2O[C@H]1CN(C)C(=O)Nc1ccc(C(F)(F)F)cc1 0.751%, C[C@@H]1CCCCO[C@H](CN(C)Cc2ccc3c(c2)OCO3)[C@H](C)CN([C@@H](C)CO)C(=O)c2cc(NS(=O)(=O)c3cn(C)cn3)ccc2O1 -0.23%, Cc1ccc(S(=O)(=O)Nc2ccc3c(c2)C(=O)N([C@H](C)CO)C[C@@H](C)[C@H](CN(C)C(=O)Nc2ccc(C(F)(F)F)cc2)OCCCC[C@H](C)O3)cc1 -0.505%, COc1ccc(CN(C)C[C@@H]2Oc3ccc(NS(=O)(=O)c4ccc(F)cc4)cc3C(=O)N([C@@H](C)CO)C[C@@H]2C)cc1 -0.363%, C[C@H]1CN([C@@H](C)CO)C(=O)c2cccc(NS(=O)(=O)c3ccc(Cl)cc3)c2O[C@H]1CN(C)S(=O)(=O)c1ccc(Cl)cc1 -1.18%, Cc1ccc(S(=O)(=O)N(C)C[C@@H]2Oc3ccc(NC(=O)Cc4cn(C)c5ccccc45)cc3C(=O)N([C@@H](C)CO)C[C@@H]2C)cc1 0.187%, Cc1noc(C)c1S(=O)(=O)Nc1ccc2c(c1)CC(=O)N([C@@H](C)CO)C[C@H](C)[C@H](CN(C)C(=O)Nc1cccc3ccccc13)O2 0.254%, O=C(CCCCCCC(=O)Nc1ccccc1O)N/N=C/c1ccc(CO)o1 -0.255%, COC(=O)CCCCCCC(=O)N/N=C/c1ccc2ccccc2c1O -1.41%, COc1ccc(NC(=O)N(C)C[C@H]2OCCCC[C@@H](C)Oc3ccc(NC(=O)NC4CCCCC4)cc3C(=O)N([C@@H](C)CO)C[C@H]2C)cc1 0.476%, C[C@@H]1CN([C@@H](C)CO)C(=O)c2cc(NS(=O)(=O)c3cn(C)cn3)ccc2O[C@@H]1CN(C)Cc1ccc(C(=O)Nc2ccccc2N)cc1 0.311%, C[C@H]1CN([C@@H](C)CO)C(=O)c2cc(NC(=O)C3CCCCC3)ccc2O[C@H]1CN(C)C(=O)Nc1ccccc1 0.892%, C[C@@H]1CCCCO[C@@H](CN(C)Cc2ccc(C(=O)O)cc2)[C@@H](C)CN([C@@H](C)CO)C(=O)c2cc(NC(=O)Nc3ccc(C(F)(F)F)cc3)ccc2O1 0.286%, COc1ccc(NC(=O)Nc2ccc3c(c2)C(=O)N([C@@H](C)CO)C[C@@H](C)[C@@H](CN(C)Cc2ccncc2)OCCCC[C@@H](C)O3)cc1 -1.58%, C[C@@H]1CN([C@H](C)CO)C(=O)Cc2cc(NC(=O)CCC(F)(F)F)ccc2O[C@@H]1CN(C)Cc1ccncc1 0.918%, COc1ccc(NC(=O)N(C)C[C@H]2OCCCC[C@@H](C)Oc3ccc(NC(=O)c4ccncc4)cc3C(=O)N([C@@H](C)CO)C[C@H]2C)cc1 -1.47%, COc1ccc(C(=O)Nc2cccc(-n3cc(C(=O)NO)nn3)c2)cc1 -0.373%, COc1ccc(S(=O)(=O)Nc2ccc3c(c2)C(=O)N([C@@H](C)CO)C[C@H](C)[C@H](CN(C)S(=O)(=O)c2ccc(F)cc2)OCCCC[C@@H](C)O3)cc1 0.149%, C[C@H]1CN([C@@H](C)CO)C(=O)CCCn2cc(nn2)CO[C@@H]1CN(C)S(=O)(=O)c1cccc(C#N)c1 0.238%, Cc1noc(C)c1S(=O)(=O)N(C)C[C@@H]1Oc2ccc(NC(=O)Cn3cnnn3)cc2CC(=O)N([C@@H](C)CO)C[C@H]1C -0.944%, C[C@@H]1CN([C@@H](C)CO)C(=O)Cc2cc(NC(=O)CCCCCC(=O)Nc3ccccc3N)ccc2O[C@@H]1CN(C)C(=O)NC1CCCCC1 0.875%

Source: PubChem BioAssay AID2465 (Broad Institute, 2010)
